≈ marks a conversion by molar mass, not a printed value. Calls of active or inactive are those of the source.

As usually defined, the MIC is the smallest concentration in the dilution series that meets the test's criterion for growth inhibition.

In one assay the test system is Bacillus subtilis. The assay is described as follows: Antibacterial activity against Bacillus subtilis NBRC 13719 after overnight incubation by microdilution method. It counts as functional.
Conditions: not given
A digest of the protocol:
(§1)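 Broth microdilution MIC, modified Eloff method. Compounds were dissolved in DMSO (under 5%) and tested in duplicate. Two-fold serial dilution followed by overnight incubation at 37 °C. MIC is the lowest concentration inhibiting growth.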
On the technique in general: Dilution methods test growth across graded concentrations, often in twofold steps.
`COc1cc(OC)c(C(c2ccccc2)c2c(O)cc(O)c3c(=O)c4c(O)cc(O)cc4oc23)cc1OC` (single isomer, unassigned; (+)) [listing 1 of 2 here]: the MIC is 50 µM (≈ 25.8 µg/mL).
`COc1cc(OC)c(C(c2ccccc2)c2c(O)cc(O)c3c(=O)c4ccc(O)cc4oc23)cc1OC` (stereo in doubt; (+)-2) [listing 1 of 2 here] yielded an MIC of 10 µM (≈ 5.01 µg/mL).

Staying with this assay, now noted: Bacillus subtilis, NBRC 13719; read-out: MIC.
With `Oc1ccc(O)c(O)c1`, the MIC was greater than 100 µM.
The same measure, in the same setting: with `COc1cc(OC)c(C(=O)c2ccccc2)cc1OC` the figure was greater than 100 µM.
Turning to `COc1cc(O)c2c(=O)c3c(OC)cc(OC)cc3oc2c1`, the MIC is greater than 100 µM.
With `O=c1c2ccccc2oc2cc(O)cc(O)c12`, the MIC is greater than 100 µM.
For the molecule `COc1cc(OC)c2c(=O)c3c(O)cc(O)cc3oc2c1`, the minimum inhibitory concentration (MIC) is greater than 100 µM.
As for `COc1cc(OC)c(C(O)c2ccccc2)cc1OC` (stereo not drawn), the MIC was greater than 100 µM.
As for `O=c1c2ccc(O)cc2oc2cc(O)cc(O)c12`, the MIC was greater than 100 µM.
Regarding `O=c1c2c(O)cc(O)cc2oc2cc(O)cc(O)c12`, the MIC was greater than 100 µM.
Regarding `COc1cc(OC)c2c(=O)c3c(O)cc(O)c(C(c4ccccc4)c4cc(OC)c(OC)cc4OC)c3oc2c1` (racemic), the MIC was greater than 100 µM.
For `COc1cc(OC)c(C(c2ccccc2)c2c(O)cc(O)c3c(=O)c4ccccc4oc23)cc1OC` (racemic) [listing 1 of 2 here], the MIC is greater than 100 µM.
In the case of `COc1cc(OC)c(C(c2ccccc2)c2c(O)cc(O)c3c(=O)c4ccc(O)cc4oc23)cc1OC` (racemic) [listing 1 of 2 here], the minimal inhibitory concentration (MIC) worked out at 12.5 µM (≈ 6.26 µg/mL).
In the case of `COc1cc(OC)c2c(=O)c3c(O)cc(OC)c(C(c4ccccc4)c4cc(OC)c(OC)cc4OC)c3oc2c1` (racemic), the MIC was greater than 100 µM.
For the molecule `COc1cc(OC)c(C(c2ccccc2)c2c(O)cc(O)c3c(=O)c4c(O)cc(O)cc4oc23)cc1OC` (single isomer, unassigned; (-)) [listing 1 of 2 here], the MIC turned out to be 100 µM (≈ 51.7 µg/mL).
Consider `CC1(C)S[C@@H]2[C@H](NC(=O)[C@H](N)c3ccccc3)C(=O)N2[C@H]1C(=O)O` [AMPICILLIN], for which the MIC is 1.25 µM (≈ 0.437 µg/mL).
Still for that read-out and setting: with `NC[C@H]1O[C@H](O[C@H]2[C@H](O)[C@@H](O[C@H]3O[C@H](CO)[C@@H](O)[C@H](N)[C@H]3O)[C@H](N)C[C@@H]2N)[C@H](N)[C@@H](O)[C@@H]1O` [BEKANAMYCIN] the figure was 1.25 µM (≈ 0.604 µg/mL).

Another assay deals with Escherichia coli. The experiment in a line: Antibacterial activity against Escherichia coli NBRC 102203 after overnight incubation by microdilution method.
Conditions: not given
It counts as functional. A digest of the protocol: as §1
Turning to `Oc1ccc(O)c(O)c1`, the outcome was inactive.
On to `COc1cc(OC)c(C(=O)c2ccccc2)cc1OC`, for which the result was inactive.
Regarding `COc1cc(O)c2c(=O)c3c(OC)cc(OC)cc3oc2c1`, the result was inactive.
Regarding `O=c1c2ccccc2oc2cc(O)cc(O)c12`, the outcome was inactive.
Still for that read-out and setting: the entry for `COc1cc(OC)c2c(=O)c3c(O)cc(O)cc3oc2c1` is “inactive”; for `COc1cc(OC)c(C(O)c2ccccc2)cc1OC` (stereo not drawn) it is “inactive”; for `O=c1c2ccc(O)cc2oc2cc(O)cc(O)c12` it is “inactive”.
Turning to `O=c1c2c(O)cc(O)cc2oc2cc(O)cc(O)c12`, the result was inactive.
As for `COc1cc(OC)c2c(=O)c3c(O)cc(O)c(C(c4ccccc4)c4cc(OC)c(OC)cc4OC)c3oc2c1` (racemic), the result was inactive.
Consider `COc1cc(OC)c2c(=O)c3c(O)cc(OC)c(C(c4ccccc4)c4cc(OC)c(OC)cc4OC)c3oc2c1` (racemic), for which the outcome was inactive.
For `COc1cc(OC)c(C(c2ccccc2)c2c(O)cc(O)c3c(=O)c4c(O)cc(O)cc4oc23)cc1OC` (racemic), the result was inactive.
`COc1cc(OC)c(C(c2ccccc2)c2c(O)cc(O)c3c(=O)c4ccc(O)cc4oc23)cc1OC` (racemic) [listing 2 of 2 here]: the result was inactive.
On to `COc1cc(OC)c(C(c2ccccc2)c2c(O)cc(O)c3c(=O)c4ccccc4oc23)cc1OC` (racemic) [listing 2 of 2 here], for which the outcome was inactive.
`COc1cc(OC)c(C(c2ccccc2)c2c(O)cc(O)c3c(=O)c4c(O)cc(O)cc4oc23)cc1OC` (single isomer, unassigned; (+)) [listing 2 of 2 here]: the result was inactive.
Still for that read-out and setting: the entry for `COc1cc(OC)c(C(c2ccccc2)c2c(O)cc(O)c3c(=O)c4ccccc4oc23)cc1OC` (single isomer, unassigned; (+)) [listing 1 of 2 here] is “inactive”; for `COc1cc(OC)c(C(c2ccccc2)c2c(O)cc(O)c3c(=O)c4c(O)cc(O)cc4oc23)cc1OC` (single isomer, unassigned; (-)) [listing 2 of 2 here] it is “inactive”.
Regarding `COc1cc(OC)c(C(c2ccccc2)c2c(O)cc(O)c3c(=O)c4ccccc4oc23)cc1OC` (single isomer, unassigned; (-)) [listing 1 of 2 here], the outcome was inactive.
On the same count and under the same terms, with `COc1cc(OC)c(C(c2ccccc2)c2c(O)cc(O)c3c(=O)c4ccc(O)cc4oc23)cc1OC` (stereo in doubt; (+)-2) [listing 2 of 2 here] the entry was “inactive”; with `COc1cc(OC)c(C(c2ccccc2)c2c(O)cc(O)c3c(=O)c4ccc(O)cc4oc23)cc1OC` (stereo in doubt; (-)-2) [listing 1 of 2 here], “inactive”.

A further assay relates to Staphylococcus aureus. The assay is described as follows: Antibacterial activity against Staphylococcus aureus NBRC 100910 after overnight incubation by microdilution method.
Conditions: not given
The format is functional. A digest of the protocol:
as §1
As to `COc1cc(OC)c(C(c2ccccc2)c2c(O)cc(O)c3c(=O)c4ccccc4oc23)cc1OC` (racemic) [listing 1 of 2 here], the MIC worked out at 25 µM (≈ 12.1 µg/mL).
The molecule `COc1cc(OC)c(C(c2ccccc2)c2c(O)cc(O)c3c(=O)c4ccccc4oc23)cc1OC` (single isomer, unassigned; (+)) [listing 2 of 2 here] came in with an MIC of 10 µM (≈ 4.85 µg/mL).
The molecule `COc1cc(OC)c(C(c2ccccc2)c2c(O)cc(O)c3c(=O)c4c(O)cc(O)cc4oc23)cc1OC` (single isomer, unassigned; (+)) [listing 1 of 2 here] gave an MIC of 10 µM (≈ 5.17 µg/mL).
Regarding `COc1cc(OC)c(C(c2ccccc2)c2c(O)cc(O)c3c(=O)c4ccccc4oc23)cc1OC` (single isomer, unassigned; (-)) [listing 2 of 2 here], the MIC is 50 µM (≈ 24.2 µg/mL).

The same assay, now with this note: Staphylococcus aureus, NBRC 100910; read-out: MIC.
For `Oc1ccc(O)c(O)c1`, the MIC is greater than 100 µM.
The same measure, in the same setting: with `COc1cc(OC)c(C(=O)c2ccccc2)cc1OC` the figure was greater than 100 µM; with `COc1cc(O)c2c(=O)c3c(OC)cc(OC)cc3oc2c1`, greater than 100 µM.
In the case of `O=c1c2ccccc2oc2cc(O)cc(O)c12`, the MIC came out at 100 µM (≈ 22.8 µg/mL).
As to `COc1cc(OC)c2c(=O)c3c(O)cc(O)cc3oc2c1`, the MIC is greater than 100 µM.
With `COc1cc(OC)c(C(O)c2ccccc2)cc1OC` (stereo not drawn), the MIC was greater than 100 µM.
Turning to `O=c1c2ccc(O)cc2oc2cc(O)cc(O)c12`, the MIC is 100 µM (≈ 24.4 µg/mL).
On to `O=c1c2c(O)cc(O)cc2oc2cc(O)cc(O)c12`, for which the MIC amounted to 50 µM (≈ 13 µg/mL).
Regarding `COc1cc(OC)c2c(=O)c3c(O)cc(O)c(C(c4ccccc4)c4cc(OC)c(OC)cc4OC)c3oc2c1` (racemic), the MIC was greater than 100 µM.
For the molecule `COc1cc(OC)c2c(=O)c3c(O)cc(OC)c(C(c4ccccc4)c4cc(OC)c(OC)cc4OC)c3oc2c1` (racemic), the MIC is greater than 100 µM.
For `COc1cc(OC)c(C(c2ccccc2)c2c(O)cc(O)c3c(=O)c4c(O)cc(O)cc4oc23)cc1OC` (single isomer, unassigned; (-)) [listing 1 of 2 here], the MIC worked out at 12.5 µM (≈ 6.46 µg/mL).
For `COc1cc(OC)c(C(c2ccccc2)c2c(O)cc(O)c3c(=O)c4ccc(O)cc4oc23)cc1OC` (stereo in doubt; (-)-2) [listing 2 of 2 here], the MIC is 10 µM (≈ 5.01 µg/mL).
In the case of `CC1(C)S[C@@H]2[C@H](NC(=O)[C@H](N)c3ccccc3)C(=O)N2[C@H]1C(=O)O` [AMPICILLIN], the MIC was found to be 1.25 µM (≈ 0.437 µg/mL).
On to `NC[C@H]1O[C@H](O[C@H]2[C@H](O)[C@@H](O[C@H]3O[C@H](CO)[C@@H](O)[C@H](N)[C@H]3O)[C@H](N)C[C@@H]2N)[C@H](N)[C@@H](O)[C@@H]1O` [BEKANAMYCIN], for which the minimal inhibitory concentration (MIC) was 1.25 µM (≈ 0.604 µg/mL).

A further assay has as its system Klebsiella pneumoniae. The assay is described as follows: Antibacterial activity against Klebsiella pneumoniae NBRC 14940 after overnight incubation by microdilution method.
Conditions: not given
It counts as functional. A digest of the protocol:
as §1
With `Oc1ccc(O)c(O)c1`, the outcome was inactive.
`COc1cc(OC)c(C(=O)c2ccccc2)cc1OC`: the result was inactive.
The same measure, in the same setting: the entry for `COc1cc(O)c2c(=O)c3c(OC)cc(OC)cc3oc2c1` is “inactive”; for `O=c1c2ccccc2oc2cc(O)cc(O)c12` it is “inactive”.
Turning to `COc1cc(OC)c2c(=O)c3c(O)cc(O)cc3oc2c1`, the outcome was inactive.
On the same count and under the same terms, the entry for `COc1cc(OC)c(C(O)c2ccccc2)cc1OC` (stereo not drawn) is “inactive”; for `O=c1c2ccc(O)cc2oc2cc(O)cc(O)c12` it is “inactive”.
Turning to `O=c1c2c(O)cc(O)cc2oc2cc(O)cc(O)c12`, the outcome was inactive.
On the same count and under the same terms, with `COc1cc(OC)c2c(=O)c3c(O)cc(O)c(C(c4ccccc4)c4cc(OC)c(OC)cc4OC)c3oc2c1` (racemic) the entry was “inactive”; with `COc1cc(OC)c2c(=O)c3c(O)cc(OC)c(C(c4ccccc4)c4cc(OC)c(OC)cc4OC)c3oc2c1` (racemic), “inactive”.
In the case of `COc1cc(OC)c(C(c2ccccc2)c2c(O)cc(O)c3c(=O)c4c(O)cc(O)cc4oc23)cc1OC` (racemic), the result was inactive.
With `COc1cc(OC)c(C(c2ccccc2)c2c(O)cc(O)c3c(=O)c4ccc(O)cc4oc23)cc1OC` (racemic) [listing 2 of 2 here], the result was inactive.
With `COc1cc(OC)c(C(c2ccccc2)c2c(O)cc(O)c3c(=O)c4ccccc4oc23)cc1OC` (racemic) [listing 2 of 2 here], the result was inactive.
With `COc1cc(OC)c(C(c2ccccc2)c2c(O)cc(O)c3c(=O)c4c(O)cc(O)cc4oc23)cc1OC` (single isomer, unassigned; (+)) [listing 2 of 2 here], the outcome was inactive.
For the molecule `COc1cc(OC)c(C(c2ccccc2)c2c(O)cc(O)c3c(=O)c4ccccc4oc23)cc1OC` (single isomer, unassigned; (+)) [listing 1 of 2 here], the outcome was inactive.
`COc1cc(OC)c(C(c2ccccc2)c2c(O)cc(O)c3c(=O)c4c(O)cc(O)cc4oc23)cc1OC` (single isomer, unassigned; (-)) [listing 2 of 2 here]: the result was inactive.
`COc1cc(OC)c(C(c2ccccc2)c2c(O)cc(O)c3c(=O)c4ccccc4oc23)cc1OC` (single isomer, unassigned; (-)) [listing 1 of 2 here]: the outcome was inactive.
On the same count and under the same terms, the entry for `COc1cc(OC)c(C(c2ccccc2)c2c(O)cc(O)c3c(=O)c4ccc(O)cc4oc23)cc1OC` (stereo in doubt; (+)-2) [listing 2 of 2 here] is “inactive”; for `COc1cc(OC)c(C(c2ccccc2)c2c(O)cc(O)c3c(=O)c4ccc(O)cc4oc23)cc1OC` (stereo in doubt; (-)-2) [listing 1 of 2 here] it is “inactive”.

For the origin of these results see ChEMBL document CHEMBL4028828, “Syntheses of benzophenone-xanthone hybrid polyketides and their antibacterial activities” (2017).
